Fh CTSL1 inh – blocks F. hepatica cathepsin L1 in PFM18AAP counter-screen; recombinant F. hepatica cathepsin L1, Z-Leu-Arg-MCA fluorescence; inhibition, % at 5.96 µM; 300,000 compounds, 0.49% hits;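 active = inhibition above the mean of all tested compounds plus 3 SD, set per screening campaign, cut at about 17% in these data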
TDP2 inh – TDP2 (human) inhibition, absorbance primary screen | recombinant TDP2, T5PNP hydrolysis, p-nitrophenol absorbance 415 nm | AID 720702 | O95551 | 370,000 compounds, 0.34% hits | inhibition, % at 12.8 µM;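 active = inhibition above the mean of all tested compounds plus 3 SD, set per campaign, cut at about 25% in these data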
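Material: recombinant human TDP2; quantity: TDP2 enzyme at 120 nM final; medium: Tris-HCl pH 7.5 with MgCl2; compound: single concentration, 12.8 µM nominal, with 1% DMSO; incubation: 2 h enzyme incubation at 37 °C; signal: epi absorbance; measure: percent inhibition; benchmarks: high control without enzyme, low control DMSO plus TDP2; repeats: singlicate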
GSTO1 inh – GSTO1 inhibition, counter-screen for RBBP9 inhibitors; P78417; recombinant GSTO1, activity-based probe fluorescence polarization; inhibition, % at 5.96 µM; 300,000 compounds, 1.1% hits; AID 1974;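 active = inhibition above the campaign mean inhibition plus 3 SD, cut at about 35% in these data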
PRMT1 FP inh – inhibitors of human PRMT1 | AID 652257 | Q99873 | 370,000 compounds, 1.3% hits | recombinant PRMT1, activity-based probe fluorescence polarization | inhibition, % at 2.79 µM;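 active = inhibition above about 21% made by adding two undisclosed values, limit read from the data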
PAD4 FP inh – PAD4 (human) enzyme inhibition | Q9UM07 | recombinant PAD4, RCA probe fluorescence polarization | inhibition, % at 6.36 µM | 330,000 compounds, 0.41% hits;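 active = percent inhibition above a cutoff equal to the mean of all tested compounds plus 3 SD, cut at about 15% in these data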
Target sequence (Q9UM07 whole entry, looked up): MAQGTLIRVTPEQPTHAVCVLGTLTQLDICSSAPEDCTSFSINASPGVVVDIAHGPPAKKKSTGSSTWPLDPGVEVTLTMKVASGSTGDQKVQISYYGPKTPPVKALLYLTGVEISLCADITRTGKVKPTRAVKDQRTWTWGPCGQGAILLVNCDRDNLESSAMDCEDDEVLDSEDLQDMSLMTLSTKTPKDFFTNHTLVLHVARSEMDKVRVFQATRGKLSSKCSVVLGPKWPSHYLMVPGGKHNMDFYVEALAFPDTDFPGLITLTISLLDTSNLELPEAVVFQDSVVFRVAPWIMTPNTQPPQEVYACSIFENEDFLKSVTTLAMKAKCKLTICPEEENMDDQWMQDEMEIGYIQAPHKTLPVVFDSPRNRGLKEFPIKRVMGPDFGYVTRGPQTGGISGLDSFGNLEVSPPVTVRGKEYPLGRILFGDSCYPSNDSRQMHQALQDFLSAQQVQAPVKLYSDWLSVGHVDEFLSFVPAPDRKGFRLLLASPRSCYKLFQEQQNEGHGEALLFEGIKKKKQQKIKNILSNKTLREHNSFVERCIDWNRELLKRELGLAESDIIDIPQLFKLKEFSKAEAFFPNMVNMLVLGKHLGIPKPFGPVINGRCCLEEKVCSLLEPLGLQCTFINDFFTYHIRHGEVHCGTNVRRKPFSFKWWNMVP
TDP2 inh conf – human TDP2 inhibition, confirmation. inhibition, % at 12.8 µM. 1,100 compounds, 22% hits. recombinant human TDP2, absorbance read-out. AID 743263. shares compounds with TDP2 inh; in the data active = inhibition above about 25%
Numbers stand for hits; 0 = inactive; - = no result shown. This is a sample that favours compounds with a hit; in the whole collection about 2.5% have one here.

SMILES	Fh CTSL1 inh	TDP2 inh	GSTO1 inh	PRMT1 FP inh	PAD4 FP inh	TDP2 inh conf
CN(CC(=O)O)S(=O)(=O)c1cccs1	0	0	0	0	0	-
S=C(Nc1ccc(Cl)c(Cl)c1)N1CCCC1	0	0	0	0	0	-
Cc1sc2ncnc(N(C)CCc3ccccn3)c2c1C	0	26	0	0	0	0
O=c1c2cc3cc(Cl)ccc3nc2ncn1CCc1c[nH]c2ccccc12	-	0	-	0	-	-
O=S(=O)(Nc1c(O)ccc2ccccc12)c1ccc(F)cc1	0	25	0	0	0	0
O=C1c2cccc(O)c2C(=O)c2c(O)cc(CO)cc21	0	-	0	-	0	-
O=C(O)COc1ccccc1/C=C1\C(=O)Nc2ccc(Br)cc21	0	29	0	0	0	0
COc1cccc(/C=C2\SC(=S)N(CC(=O)N(C)C3CCS(=O)(=O)C3)C2=O)c1 (centres undefined)	0	30	0	0	0	0
CCCCN1C(=O)c2ccccc2NC1c1ccc(OC)c(COc2ccc(NC(C)=O)cc2)c1 (centres undefined)	-	0	-	0	-	-
COc1cccc(-n2c(=O)c3ccccc3n3c(=S)[nH]nc23)c1	0	69	0	0	0	0
CCOC(=O)N1CCN(C2=C(NS(=O)(=O)c3ccc(NC(C)=O)cc3)C(=O)c3ccccc3C2=O)CC1	0	28	0	0	0	0
COc1ccc(C(=O)Cn2c(NCCO)nc3ccccc32)cc1OC	0	0	0	0	0	-
O=C(Cn1nnc(-c2ccc(N3CCOCC3)cc2)n1)c1ccc(F)cc1	-	0	-	0	-	-
Brc1ccccc1OCCN1CCOCC1	0	26	0	0	0	0
CN1C(=O)/C(=C/c2ccc(C(=O)Nc3ccc(O)cc3C(=O)O)cc2)SC1=S	0	28	0	0	0	0
COc1ccc(Cn2c(N)c(C#N)c3nc4ccccc4nc32)cc1	0	37	39	0	0	0
Cc1sc2ccccc2[n+]1CC(=O)c1ccccc1	0	-	0	-	0	-
O=C(Cn1cnc2ccccc2c1=O)N1CCCCC1	-	0	-	0	-	-
COC(=O)c1cccc(C(=O)N2CCCC(C(=O)c3cccc(OC(C)C)c3)C2)c1 (centres undefined)	0	28	0	0	0	0
Cc1ccc(S(=O)(=O)Nc2ccc(O)c3ccccc23)c(C)c1	-	29	-	0	-	0
C[n+]1c(-c2ccccc2)cc2c(=Cc3ccc([N+](=O)[O-])cc3)c3ccccc3n21	-	37	-	0	-	46
COCCn1c(N)c(C#N)c2nc3ccccc3nc21	0	30	0	0	0	0
Cc1nc2cc(NC(=O)N(C)c3ccc4ccccc4c3)ccc2o1	0	44	0	0	0	0
COC(=O)[C@]12C[C@H](CC(=O)NCc3ccc(C)o3)C(=O)N(Cc3ccco3)C1=C[C@H](C(C)(C)C)O[C@@H]2C	-	0	-	0	-	-
Cc1ccccc1C(OCC(O)CN1CCN(CCO)CC1)c1ccccc1 (centres undefined)	0	27	0	0	0	0
SMILES	Fh CTSL1 inh	TDP2 inh	GSTO1 inh	PRMT1 FP inh	PAD4 FP inh	TDP2 inh conf
O=C(O)CN1C(=O)/C(=C\c2ccccc2OCc2ccccc2)SC1=S	-	0	-	0	-	-
O=C1NC(=O)/C(=C/c2ccc(-c3cc(C(=O)O)ccc3Cl)o2)S1	0	32	0	0	0	0
CCOC(=O)N1CCN(CCC(=O)c2ccc(Cl)cc2)CC1	0	0	0	0	0	-
CCN(CC)S(=O)(=O)c1ccc(N2CCN(S(=O)(=O)c3ccccc3)CC2)nc1	-	25	-	0	-	0
O=C(Nc1ccc(NC(=O)c2ccco2)cc1)c1ccco1	0	28	0	0	0	0
CC(C)NC(=O)N[C@H]1C[C@@H]2O[C@H](CO)CC[C@@H]2O[C@@H]1CCc1ccc(-c2ccc(F)cc2)cc1	-	0	-	0	-	-
COc1cc(/C=N/NC(=O)Cc2nnc(NC(=O)c3ccccc3)s2)ccc1O	0	29	0	0	0	0
CC1=C(C(=O)OCC(C)C)C2(O)C(=O)c3ccccc3C2(O)N1 (centres undefined)	0	47	68	0	0	0
CCNC(=S)NS(=O)(=O)c1ccc(Cl)cc1	0	37	0	0	0	0
N#CCCn1cc(C(=O)N2CCOCC2)c(-c2ccc3c(c2)OCCO3)n1	0	25	0	0	0	0
COc1ccccc1OCCn1cc(/C=C(\C#N)C(=O)NCc2ccco2)c2ccccc21	0	103	0	0	0	0
Cc1nc2sc(C(c3ccco3)N3CCN(c4ccccc4)CC3)c(O)n2n1 (centres undefined)	0	0	0	0	0	-
CN1CCN(S(=O)(=O)c2ccc(NC(=O)c3ccccc3F)cc2)CC1	0	25	0	0	0	0
CC(C)=CC(=O)OCC(=O)Nc1ccc(SC(F)F)cc1	0	0	0	0	0	-
Cc1ccc(C(=O)N2CCC[C@@H]2C(=O)N2CCC[C@H]2C(=O)NCc2ccccc2)cc1	-	0	-	0	-	-
C[C@H](O)[C@@H]1CN2CCc3c([nH]c4c(-c5ccccc5)cccc34)[C@@H]2C[C@@H]1N(C)C(=S)Nc1ccc(C#N)cc1	-	0	-	0	-	-
CC(C)N(Cc1ccccc1)C(=S)NC(=O)C1(C)CC1(Cl)Cl (centres undefined)	0	25	0	0	0	0
COc1ccc(C2=NN(C(=O)CCC(=O)O)C(c3ccc(OC)c(OC)c3)C2)cc1 (centres undefined)	0	25	0	0	0	0
COc1ccc(/C=C/C(=O)NC2CCN(Cc3ccccc3)CC2)cc1OC	0	28	0	0	0	0
CCCCCC[C@H](CC)CN(C(=O)Oc1ccccc1)c1ccccc1	-	0	-	0	-	-
Cc1cc(C2=NNC(=NC3CCCCC3)SC2)c(C)n1-c1c(C)n(C)n(-c2ccccc2)c1=O	0	0	0	0	0	-
CN(CCOC(=O)c1cc2ccccc2o1)C1CN(Cc2cn(Cc3cccc(F)c3)nn2)S(=O)(=O)C1 (centres undefined)	-	0	-	0	-	-
O=C(Nc1cccc(-n2cnnn2)c1)c1cccs1	0	0	0	0	0	-
CCN(CC)C(=O)CC[C@H]1CC[C@]2(CCCN(C(=O)c3ccc4ccccc4n3)C2)O1	-	0	-	0	-	-
CC(c1nc2scc(-c3ccccc3)c2c(=O)[nH]1)N1CCN(CC(=O)NC2CC2)CC1 (centres undefined)	-	32	-	0	-	0
O=C1CC2c3cc(Br)ccc3CCN2C(=O)CN1Cc1ccccc1 (centres undefined)	-	0	-	0	-	-
O=C(CSc1ncn[nH]1)Nc1ncc(C(F)(F)F)cc1Cl	0	0	0	0	0	-
CCCCOc1ccc(C(=O)NC2CCCCN(Cc3ccc(Cl)cc3)C2=O)cc1 (centres undefined)	-	0	-	0	-	-
